Assay results published in ChEMBL document CHEMBL2086245, “Micelles catalyzed chemo- and regio-selective one pot and one step synthesis of 2,3,5,6-tetrakis(alkyl and arylsulfanyl)-1,4-benzoquinones and 2,5-diaminosubstituted-1,4-benzoquinones "In-Water" and their biological evaluation as antibacterial and antifungal agents” (Eur J Med Chem, 2012).
In brackets after ≈: the same amount, converted by molar mass.

Experiments:
Staphylococcus aureus = test: Antibacterial activity against Staphylococcus aureus ATCC 25923 after 24 hrs by broth microdilution method; assay type: functional; details: ATCC 25923, 24 h
In short: (§1)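 NCCLS broth microdilution in Mueller-Hinton broth, 96-well plates. Initial inoculum 1-5 × 10^3 cells/mL. Incubated in a moist chamber at 35 °C for 24 h, then absorbance read at 492 nm. MIC taken as the concentration giving 90% growth inhibition relative to the growth control.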

Klebsiella pneumoniae = test: Antibacterial activity against Klebsiella pneumoniae ATCC 27736 after 24 hrs by broth microdilution method; assay type: functional; details: ATCC 27736, 24 h; in short: as §1
Aspergillus fumigatus = test: Antifungal activity against Aspergillus fumigatus after 72 hrs by broth microdilution method; assay type: functional
In short: (§2)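 NCCLS broth microdilution in MOPS-buffered RPMI 1640, 96-well plates. Inoculum 1-5 × 10^3 cells/mL, moist chamber, 35 °C. Absorbance at 492 nm read at 48 h (C. albicans, C. parapsilosis), 72 h (C. neoformans, S. schenckii, A. fumigatus) or 96 h (T. mentagrophytes). MIC defined as 90% growth inhibition versus growth control.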

Candida albicans = test: Antifungal activity against Candida albicans after 48 hrs by broth microdilution method; assay type: functional; in short: as §2
Sporothrix schenckii = test: Antifungal activity against Sporothrix schenckii after 72 hrs by broth microdilution method; assay type: functional; in short: as §2
Candida parapsilosis = test: Antifungal activity against Candida parapsilosis ATCC 22019 after 48 hrs by broth microdilution method; assay type: functional; details: Lodderomyces parapsilosis, ATCC 22019, 48 h; in short: as §2
Cryptococcus neoformans = test: Antifungal activity against Cryptococcus neoformans after 72 hrs by broth microdilution method; assay type: functional; in short: as §2
[1] = tested on: Trichophyton mentagrophytes; test: Antifungal activity against Trichophyton mentagrophytes after 96 hrs by broth microdilution method; assay type: functional; in short: as §2
Pseudomonas aeruginosa = test: Antibacterial activity against Pseudomonas aeruginosa ATCC BAA-427 after 24 hrs by broth microdilution method; assay type: functional; details: ATCC BAA-427, 24 h; in short: as §1
Escherichia coli = test: Antibacterial activity against Escherichia coli ATCC 9637 after 24 hrs by broth microdilution method; assay type: functional; details: ATCC 9637, 24 h; in short: as §1
[2] = Cytotoxicity against mouse L929 cells assessed as cell viability at 6.25 to 50 ug/ml after 24 hrs by MTT assay; assay type: cell-based; details: read-out: Activity
L929 [3] = test: Cytotoxicity against mouse L929 cells assessed as morphological changes at 6.25 to 50 ug/ml using Giemsa staining by phase contrast microscopy analysis; assay type: cell-based
In short: (§3)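 L929 fibroblasts in serum-free RPMI exposed to compound for 24 h. Wells fixed, Giemsa-stained 30 min at 37 °C, washed with PBS, air-dried. Morphology inspected by phase contrast microscopy against untreated control wells.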

L929 [4] = test: Cytotoxicity against mouse L929 cells assessed as morphological changes at 0.39 to 1.56 ug/ml using Giemsa staining by phase contrast microscopy analysis; assay type: cell-based; in short: as §3

In the case of `CCOC(=O)CC(SC1=C(SC(CC(=O)OCC)C(=O)OCC)C(=O)C(SC(CC(=O)OCC)C(=O)OCC)=C(SC(CC(=O)OCC)C(=O)OCC)C1=O)C(=O)OCC` (centres undefined), the MIC (Staphylococcus aureus) was > 50 µg/mL, the MIC (Klebsiella pneumoniae) was > 50 µg/mL and the MIC (Aspergillus fumigatus) was > 50 µg/mL. The MIC (Candida albicans) was 25 µg/mL (≈ 27 µM), the MIC (Sporothrix schenckii) was > 50 µg/mL and the MIC (Candida parapsilosis) was 25 µg/mL (≈ 27 µM). For the same compound, the MIC (Cryptococcus neoformans) was 50 µg/mL (≈ 54 µM), the MIC [1] was 50 µg/mL (≈ 54 µM) and the MIC (Pseudomonas aeruginosa) was > 50 µg/mL. The MIC (Escherichia coli) was > 50 µg/mL.

In the case of `O=C1C(Cl)=C(Sc2ccccc2)C(=O)C(Sc2ccccc2)=C1Sc1ccccc1`, the MIC (Staphylococcus aureus) was 50 µg/mL (≈ 107 µM), the MIC (Klebsiella pneumoniae) was > 50 µg/mL and the MIC (Aspergillus fumigatus) was > 50 µg/mL. For the same compound, the MIC (Candida albicans) was 25 µg/mL (≈ 53.5 µM), the MIC (Sporothrix schenckii) was 50 µg/mL (≈ 107 µM) and the MIC (Candida parapsilosis) was 25 µg/mL (≈ 53.5 µM). The MIC (Cryptococcus neoformans) was 25 µg/mL (≈ 53.5 µM), the MIC [1] was 50 µg/mL (≈ 107 µM) and the MIC (Pseudomonas aeruginosa) was > 50 µg/mL. For the same compound, the MIC (Escherichia coli) was > 50 µg/mL.

In the case of `O=C1C(Cl)=C(Sc2cccc3ccccc23)C(=O)C(Sc2cccc3ccccc23)=C1Sc1cccc2ccccc12`, the MIC (Staphylococcus aureus) was 12.5 µg/mL (≈ 20.3 µM), the MIC (Klebsiella pneumoniae) was > 50 µg/mL and the MIC (Aspergillus fumigatus) was > 50 µg/mL. The MIC (Candida albicans) was 25 µg/mL (≈ 40.5 µM), the MIC (Sporothrix schenckii) was 50 µg/mL (≈ 81 µM) and the MIC (Candida parapsilosis) was 12.5 µg/mL (≈ 20.3 µM). The MIC (Cryptococcus neoformans) was 25 µg/mL (≈ 40.5 µM), the MIC [1] was 50 µg/mL (≈ 81 µM) and the MIC (Pseudomonas aeruginosa) was > 50 µg/mL. For the same compound, the MIC (Escherichia coli) was > 50 µg/mL.

With `CCOC(=O)CSC1=C(SCC(=O)OCC)C(=O)C(SCC(=O)OCC)=C(SCC(=O)OCC)C1=O` the MIC (Staphylococcus aureus) was 50 µg/mL (≈ 86.1 µM), the MIC (Klebsiella pneumoniae) was > 50 µg/mL and the MIC (Aspergillus fumigatus) was > 50 µg/mL. For the same compound, the MIC (Candida albicans) was 25 µg/mL (≈ 43 µM), the MIC (Sporothrix schenckii) was > 50 µg/mL and the MIC (Candida parapsilosis) was 25 µg/mL (≈ 43 µM). For the same compound, the MIC (Cryptococcus neoformans) was 50 µg/mL (≈ 86.1 µM), the MIC [1] was 50 µg/mL (≈ 86.1 µM) and the MIC (Pseudomonas aeruginosa) was > 50 µg/mL. The MIC (Escherichia coli) was > 50 µg/mL.

With `O=C1C(Cl)=C(Sc2cccc3ccccc23)C(=O)C(Cl)=C1Sc1cccc2ccccc12` the MIC (Staphylococcus aureus) was 25 µg/mL (≈ 50.7 µM), the MIC (Klebsiella pneumoniae) was > 50 µg/mL and the MIC (Aspergillus fumigatus) was > 50 µg/mL. The MIC (Candida albicans) was 25 µg/mL (≈ 50.7 µM), the MIC (Sporothrix schenckii) was 50 µg/mL (≈ 101 µM) and the MIC (Candida parapsilosis) was 12.5 µg/mL (≈ 25.3 µM). For the same compound, the MIC (Cryptococcus neoformans) was 25 µg/mL (≈ 50.7 µM), the MIC [1] was 50 µg/mL (≈ 101 µM) and the MIC (Pseudomonas aeruginosa) was > 50 µg/mL. The MIC (Escherichia coli) was > 50 µg/mL.

With `O=C1C(Sc2ccccc2)=C(Sc2ccccc2)C(=O)C(Sc2ccccc2)=C1Sc1ccccc1` the MIC (Staphylococcus aureus) was > 50 µg/mL, the MIC (Klebsiella pneumoniae) was > 50 µg/mL and the MIC (Aspergillus fumigatus) was 50 µg/mL (≈ 92.5 µM). The MIC (Candida albicans) was 12.5 µg/mL (≈ 23.1 µM), the MIC (Sporothrix schenckii) was 1.56 µg/mL (≈ 2.88 µM) and the MIC (Candida parapsilosis) was 6.25 µg/mL (≈ 11.6 µM). For the same compound, the MIC (Cryptococcus neoformans) was 12.5 µg/mL (≈ 23.1 µM), the MIC [1] was 0.78 µg/mL (≈ 1.44 µM) and the MIC (Pseudomonas aeruginosa) was > 50 µg/mL. For the same compound, the MIC (Escherichia coli) was > 50 µg/mL.

With `Cc1ccc(SC2=C(Sc3ccc(C)cc3)C(=O)C(Sc3ccc(C)cc3)=C(Sc3ccc(C)cc3)C2=O)cc1` the MIC (Staphylococcus aureus) was > 50 µg/mL, the MIC (Klebsiella pneumoniae) was > 50 µg/mL and the MIC (Aspergillus fumigatus) was > 50 µg/mL. It also gave an MIC (Candida albicans) of 25 µg/mL (≈ 41.9 µM), an MIC (Sporothrix schenckii) of 50 µg/mL (≈ 83.8 µM) and an MIC (Candida parapsilosis) of 25 µg/mL (≈ 41.9 µM). For the same compound, the MIC (Cryptococcus neoformans) was > 50 µg/mL, the MIC [1] was > 50 µg/mL and the MIC (Pseudomonas aeruginosa) was > 50 µg/mL. The MIC (Escherichia coli) was > 50 µg/mL.

For `O=C1C=C(Sc2ccccc2)C(=O)C=C1Sc1ccccc1`, the MIC (Staphylococcus aureus) was > 50 µg/mL, the MIC (Klebsiella pneumoniae) was > 50 µg/mL and the MIC (Aspergillus fumigatus) was > 50 µg/mL. The MIC (Candida albicans) was 25 µg/mL (≈ 77.1 µM), the MIC (Sporothrix schenckii) was 50 µg/mL (≈ 154 µM) and the MIC (Candida parapsilosis) was 50 µg/mL (≈ 154 µM). For the same compound, the MIC (Cryptococcus neoformans) was 25 µg/mL (≈ 77.1 µM), the MIC [1] was 50 µg/mL (≈ 154 µM) and the MIC (Pseudomonas aeruginosa) was > 50 µg/mL. For the same compound, the MIC (Escherichia coli) was > 50 µg/mL.

With `O=C1C(Cl)=C(N2CCOCC2)C(=O)C(Cl)=C1N1CCOCC1` the MIC (Staphylococcus aureus) was 25 µg/mL (≈ 72 µM), the MIC (Klebsiella pneumoniae) was > 50 µg/mL and the MIC (Aspergillus fumigatus) was > 50 µg/mL. It also gave an MIC (Candida albicans) of 12.5 µg/mL (≈ 36 µM), an MIC (Sporothrix schenckii) of 12.5 µg/mL (≈ 36 µM) and an MIC (Candida parapsilosis) of 12.5 µg/mL (≈ 36 µM). The MIC (Cryptococcus neoformans) was 12.5 µg/mL (≈ 36 µM), the MIC [1] was 6.25 µg/mL (≈ 18 µM) and the MIC (Pseudomonas aeruginosa) was > 50 µg/mL. For the same compound, the MIC (Escherichia coli) was > 50 µg/mL.

For `CN1CCN(C2=C(Cl)C(=O)C(N3CCN(C)CC3)=C(Cl)C2=O)CC1`, the viability at 24 h [2] was > 90%, the MIC (Staphylococcus aureus) was 6.25 µg/mL (≈ 16.7 µM) and the Activity (L929 [3]) was “Toxic”. For the same compound, the Activity (L929 [4]) was “Non-toxic”, the MIC (Klebsiella pneumoniae) was 6.25 µg/mL (≈ 16.7 µM) and the MIC (Aspergillus fumigatus) was 12.5 µg/mL (≈ 33.5 µM). The MIC (Candida albicans) was 6.25 µg/mL (≈ 16.7 µM), the MIC (Sporothrix schenckii) was 1.56 µg/mL (≈ 4.18 µM) and the MIC (Candida parapsilosis) was 6.25 µg/mL (≈ 16.7 µM). The MIC (Cryptococcus neoformans) was 1.56 µg/mL (≈ 4.18 µM), the MIC [1] was 0.78 µg/mL (≈ 2.09 µM) and the MIC (Pseudomonas aeruginosa) was > 50 µg/mL. It also gave an MIC (Escherichia coli) of 6.25 µg/mL (≈ 16.7 µM).

For `Nc1nc(=O)[nH]cc1F` [FLUCYTOSINE], the MIC (Aspergillus fumigatus) was > 32 µg/mL, the MIC (Candida albicans) was 0.25 µg/mL (≈ 1.94 µM) and the MIC (Sporothrix schenckii) was > 32 µg/mL. The MIC (Candida parapsilosis) was 0.13 µg/mL (≈ 1.01 µM), the MIC (Cryptococcus neoformans) was 0.13 µg/mL (≈ 1.01 µM) and the MIC [1] was > 32 µg/mL.
